{
  "source": "ChEMBL document CHEMBL3286371",
  "about": "“wALADin benzimidazoles differentially modulate the function of porphobilinogen synthase orthologs” (J Med Chem, 2014)",
  "key": {"[1]": {"target": "Delta-aminolevulinic acid dehydratase (Pseudomonas aeruginosa (strain ATCC 15692 / PAO1 / 1C / PRS 101 / LMG12228)) (UniProt Q59643)", "sequence (Q59643 whole entry)": "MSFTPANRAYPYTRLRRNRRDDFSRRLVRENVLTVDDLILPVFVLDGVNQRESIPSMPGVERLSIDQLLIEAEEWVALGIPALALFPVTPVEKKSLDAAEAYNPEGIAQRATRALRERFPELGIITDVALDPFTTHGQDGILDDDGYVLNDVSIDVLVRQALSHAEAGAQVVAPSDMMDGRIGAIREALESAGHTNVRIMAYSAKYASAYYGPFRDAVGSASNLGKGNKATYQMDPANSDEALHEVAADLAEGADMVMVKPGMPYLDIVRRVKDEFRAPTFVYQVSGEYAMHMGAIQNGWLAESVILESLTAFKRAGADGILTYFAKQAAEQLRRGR", "experiment": "Stimulation of Pseudomonas aeruginosa PAO1 recombinant PBGS assessed as stabilization of octameric form at 250 uM at pH 7 to 8.5 by nondenaturing PAGE analysis in presence of Mg2+ and K+"}, "[2]": {"target": "Delta-aminolevulinic acid dehydratase (Yersinia enterocolitica W22703) (UniProt F4MUJ9)", "sequence (F4MUJ9 as listed by the source)": "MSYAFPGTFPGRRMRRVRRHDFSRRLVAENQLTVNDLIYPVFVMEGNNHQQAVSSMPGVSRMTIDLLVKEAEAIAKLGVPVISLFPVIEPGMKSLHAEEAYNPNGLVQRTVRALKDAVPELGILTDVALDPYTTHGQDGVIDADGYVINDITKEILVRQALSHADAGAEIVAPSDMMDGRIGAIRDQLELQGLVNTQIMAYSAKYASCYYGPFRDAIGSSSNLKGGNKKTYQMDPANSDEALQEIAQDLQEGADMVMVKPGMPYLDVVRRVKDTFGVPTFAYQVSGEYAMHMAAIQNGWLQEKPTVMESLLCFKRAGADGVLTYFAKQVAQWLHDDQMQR", "experiment": "Inhibition of Yersinia enterocolitica recombinant PBGS expressed in Escherichia coli using 5-ALA as substrate at 50 to 200 uM at pH 7 to 8.5 by buffer scan assay"}, "[3]": {"target": "T1, Delta-aminolevulinic acid dehydratase (Escherichia coli (strain K12), UniProt P0ACB2)", "T1 sequence (P0ACB2 whole entry)": "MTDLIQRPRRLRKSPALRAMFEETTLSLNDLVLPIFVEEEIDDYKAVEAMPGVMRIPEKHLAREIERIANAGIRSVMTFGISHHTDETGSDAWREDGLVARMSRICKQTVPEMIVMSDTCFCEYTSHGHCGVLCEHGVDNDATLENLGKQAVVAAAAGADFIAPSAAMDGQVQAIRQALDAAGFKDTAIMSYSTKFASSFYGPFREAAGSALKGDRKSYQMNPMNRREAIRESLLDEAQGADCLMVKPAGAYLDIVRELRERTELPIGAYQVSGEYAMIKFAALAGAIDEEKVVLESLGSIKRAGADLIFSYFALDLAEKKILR", "experiment": "Stimulation of Escherichia coli recombinant PBGS using 5-ALA as substrate", "summary_of_the_method": "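E. coli PBGS at 200 nM subunit in 100 mM BTP-HCl pH 8.1 with 1 mM MgCl2, 10 μM ZnCl2, 5 mM DTT and 0.2 mM 5-ALA, 10 min at 36 °C. Porphobilinogen detected with Ehrlich's reagent. Activity normalized to control with 6.7% DMSO set at 100%. EC50 by log(agonist) vs response variable-slope fit.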"}, "[4]": {"target": "T2, Delta-aminolevulinic acid dehydratase (Escherichia coli (strain K12)) (UniProt P0ACB2)", "T2 sequence (whole entry)": "T1 sequence (P0ACB2 whole entry)", "experiment": "Stimulation of Escherichia coli recombinant PBGS using 5-ALA as substrate at 10 to 1000 uM at pH 8 in presence of 0.1 to 10000 uM MgCl2"}, "[5]": {"target": "T2, Delta-aminolevulinic acid dehydratase (Escherichia coli (strain K12))", "experiment": "Stimulation of Escherichia coli recombinant PBGS using 5-ALA as substrate at 10 to 1000 uM at pH 8 in presence of MgCl2 and KCl"}, "[6]": {"target": "Delta-aminolevulinic acid dehydratase (Pseudomonas aeruginosa (strain ATCC 15692 / PAO1 / 1C / PRS 101 / LMG12228)) (UniProt Q59643)", "experiment": "Binding affinity to Pseudomonas aeruginosa PAO1 recombinant PBGS at 100 to 500 uM by thermal shift assay in presence of KCl"}, "[7]": {"target": "Delta-aminolevulinic acid dehydratase (Pseudomonas aeruginosa (strain ATCC 15692 / PAO1 / 1C / PRS 101 / LMG12228)) (UniProt Q59643)", "experiment": "Inhibition of Pseudomonas aeruginosa PAO1 recombinant PBGS using low 5-ALA level as substrate at 50 to 200 uM by buffer scan assay"}, "[8]": {"target": "Delta-aminolevulinic acid dehydratase (Pseudomonas aeruginosa (strain ATCC 15692 / PAO1 / 1C / PRS 101 / LMG12228)) (UniProt Q59643)", "experiment": "Stimulation of Pseudomonas aeruginosa PAO1 recombinant PBGS using 5 mM 5-ALA as substrate at 50 to 200 uM at pH 8 by buffer scan assay in presence of KCl"}, "[9]": {"target": "Delta-aminolevulinic acid dehydratase (Yersinia enterocolitica W22703) (UniProt F4MUJ9)", "experiment": "Stimulation of Yersinia enterocolitica recombinant PBGS expressed in Escherichia coli using 5-ALA as substrate at 10 to 1000 uM at pH 8 in presence of 0.1 to 10000 uM MgCl2"}, "[10]": {"target": "Delta-aminolevulinic acid dehydratase (Yersinia enterocolitica W22703, UniProt F4MUJ9)", "sequence (F4MUJ9 whole entry, one chain of several)": "as the sequence (F4MUJ9 as listed by the source) above", "experiment": "Stimulation of Yersinia enterocolitica recombinant PBGS expressed in Escherichia coli using 5-ALA as substrate"}, "[11]": {"target": "T3, Delta-aminolevulinic acid dehydratase (Drosophila melanogaster, UniProt Q9VTV9)", "T3 sequence (Q9VTV9 whole entry)": "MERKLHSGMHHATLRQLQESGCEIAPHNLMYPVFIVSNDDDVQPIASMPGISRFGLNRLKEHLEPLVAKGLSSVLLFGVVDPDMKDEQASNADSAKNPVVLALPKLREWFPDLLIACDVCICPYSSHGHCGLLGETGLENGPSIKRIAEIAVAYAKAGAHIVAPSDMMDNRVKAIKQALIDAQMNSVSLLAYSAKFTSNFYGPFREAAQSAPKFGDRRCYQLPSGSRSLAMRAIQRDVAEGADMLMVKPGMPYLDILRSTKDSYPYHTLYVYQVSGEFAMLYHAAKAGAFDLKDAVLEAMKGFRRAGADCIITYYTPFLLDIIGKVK", "experiment": "Inhibition of Drosophila melanogaster recombinant PBGS using 5-ALA as substrate"}, "[12]": {"target": "Delta-aminolevulinic acid dehydratase (Pseudomonas aeruginosa (strain ATCC 15692 / PAO1 / 1C / PRS 101 / LMG12228), UniProt Q59643)", "sequence (Q59643 whole entry)": "as the sequence (Q59643 whole entry) above", "experiment": "Inhibition of Pseudomonas aeruginosa PAO1 recombinant PBGS using 5-ALA as substrate", "summary_of_the_method": "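Turnover kept at or below 30%. Porphobilinogen measured with Ehrlich's reagent. IC50 by variable-slope fit of activity normalized to DMSO control.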"}, "[13]": {"target": "Delta-aminolevulinic acid dehydratase (Pseudomonas aeruginosa (strain ATCC 15692 / PAO1 / 1C / PRS 101 / LMG12228)) (UniProt Q59643)", "experiment": "Inhibition of Pseudomonas aeruginosa PAO1 recombinant PBGS using 0.2 mM 5-ALA as substrate at 50 to 200 uM at low pH by buffer scan assay"}, "[14]": {"target": "Delta-aminolevulinic acid dehydratase (Pseudomonas aeruginosa (strain ATCC 15692 / PAO1 / 1C / PRS 101 / LMG12228)) (UniProt Q59643)", "experiment": "Competitive inhibition of Pseudomonas aeruginosa PAO1 recombinant PBGS using 0.2 mM 5-ALA as substrate assessed as increase in Km at 50 to 200 uM at pH 7.5 by Michaelis-Menten plot analysis in presence of MgCl2", "summary_of_the_method": "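PaPBGS under \"standard inhibitory\" conditions (100 mM Tris-HCl pH 7.5, 1 mM MgCl2, no KCl). 5-ALA varied for substrate-response curves at several wALADin1 levels; KM and VMAX derived from the fits. Incubation at 36 °C.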"}, "[15]": {"target": "Delta-aminolevulinic acid dehydratase (Pseudomonas aeruginosa (strain ATCC 15692 / PAO1 / 1C / PRS 101 / LMG12228)) (UniProt Q59643)", "experiment": "Stimulation of Pseudomonas aeruginosa PAO1 recombinant PBGS assessed as stabilization of dimeric form at 8 to 2000 uM by nondenaturing PAGE analysis in presence of Mg2+ and K+", "summary_of_the_method": "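PaPBGS (3 μg) preincubated 20 min at 37 °C in assay buffer with 1 mM Mg2+, 100 mM K+ and wALADin1, no 5-ALA. Run on 7.5% nondenaturing PAGE at 4 °C for 15–20 h. Coomassie for oligomer state; in-gel activity with 500 μM 5-ALA stained with Ehrlich's reagent.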"}, "[16]": {"target": "Delta-aminolevulinic acid dehydratase (Pseudomonas aeruginosa (strain ATCC 15692 / PAO1 / 1C / PRS 101 / LMG12228)) (UniProt Q59643)", "experiment": "Stimulation of Pseudomonas aeruginosa PAO1 recombinant PBGS using 5 mM 5-ALA as substrate assessed as increase in Vmax at 10 to 10000 uM at pH 8 by buffer scan assay in presence of MgCl2", "summary_of_the_method": "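Mg2+ or substrate response curves recorded with and without wALADin1; VMAX, KM and Mg2+ affinity derived from the fits.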"}, "[17]": {"target": "Delta-aminolevulinic acid dehydratase (Pseudomonas aeruginosa (strain ATCC 15692 / PAO1 / 1C / PRS 101 / LMG12228)) (UniProt Q59643)", "experiment": "Inhibition of Pseudomonas aeruginosa PAO1 recombinant PBGS using 0.2 mM 5-ALA as substrate at 50 to 200 uM at pH 7.5 in presence of KCl by buffer scan assay"}, "[18]": {"target": "Delta-aminolevulinic acid dehydratase (Pseudomonas aeruginosa (strain ATCC 15692 / PAO1 / 1C / PRS 101 / LMG12228)) (UniProt Q59643)", "experiment": "Stimulation of Pseudomonas aeruginosa PAO1 recombinant PBGS assessed as stabilization of dimeric form at 8 to 2000 uM by nondenaturing PAGE analysis in presence of Mg2+ and K+ and 5-ALA"}},
  "note": "Activity calls are given as the source filed them. The calls are words filed in the database; no cut-off is given here.",
  "data": [
    {"smiles": "O=C(O)c1ccc2c(c1)nc(CCNC(=O)c1cccs1)n2Cc1cccc(C(F)(F)F)c1", "values": [
      {"measurement": "Activity", "setting": "[1]", "result": "Active"},
      {"measurement": "inhibition", "setting": "[2]", "result": "Active"},
      {"measurement": "EC50", "setting": "[3]", "result": 60, "unit": "µM"},
      {"measurement": "Activity", "setting": "[4]", "result": "Active"},
      {"measurement": "Activity", "setting": "[5]", "result": "Active"},
      {"measurement": "Activity", "setting": "[6]", "result": "Active"},
      {"measurement": "inhibition", "setting": "[7]", "result": "Active"},
      {"measurement": "Activity", "setting": "[8]", "result": "Active"},
      {"measurement": "Activity", "setting": "[9]", "result": "Active"},
      {"measurement": "EC50", "setting": "[10]", "result": 66, "unit": "µM"},
      {"measurement": "IC50", "setting": "[11]", "result": 1110, "unit": "µM"},
      {"measurement": "IC50", "setting": "[12]", "result": 79, "unit": "µM"},
      {"measurement": "inhibition", "setting": "[13]", "result": "Active"},
      {"measurement": "inhibition", "setting": "[14]", "result": "Active"},
      {"measurement": "Activity", "setting": "[15]", "result": "inactive"},
      {"measurement": "Activity", "setting": "[16]", "result": "Active"},
      {"measurement": "inhibition", "setting": "[17]", "result": "Active"},
      {"measurement": "Activity", "setting": "[18]", "result": "inactive"}
    ]}
  ]
}
